Among the data in ChEMBL document CHEMBL1131459, “2-Substituted (2SR)-2-amino-2-((1SR,2SR)-2-carboxycycloprop-1-yl)glycines as potent and selective antagonists of group II metabotropic glutamate receptors. 1. Effects of alkyl, arylalkyl, and diarylalkyl substitution” (J Med Chem, 1998) are IC50 values, retold here.

Experiment [1] is described as follows: Inhibitory activity for Group II Metabotropic glutamate receptor in rat forebrain membranes by using [3H]glutamate radioligand. The experiment is classed as cell membranes, Membrane. The method, boiled down: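 Displacement of [³H]glutamic acid binding in rat forebrain membranes, an assay described as selective for group II mGluRs. Each compound was tested as a mixture of four isomers (two racemic diastereomers). Some values are the average of two determinations and some of three.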

Experiment [2] has as its target T1, Metabotropic glutamate receptor 2 (Homo sapiens, UniProt Q14416). Briefly: Compound was tested its ability to block 1S,3R-ACPD-induced inhibition of forskolin stimulated cyclic-AMP in non-neuronal cell line expressing human Metabotropic glutamate receptor 2; Agonist. The experiment is classed as functional.
For experiment [3], the target named is T2, Metabotropic glutamate receptor 3 (Homo sapiens, UniProt Q14832). Briefly: Compound was tested its ability to block 1S,3R-ACPD-induced inhibition of forskolin stimulated cyclic-AMP in non-neuronal cell line expressing human Metabotropic glutamate receptor 3; Agonist. The experiment is classed as functional.
The target of experiment [4] is T1, Metabotropic glutamate receptor 2. The experiment in a line: Ability to block 1S,3R-ACPD-induced inhibition of forskolin stimulated cyclic-AMP in non-neuronal cell line expressing human Metabotropic glutamate receptor 2. It is filed as functional.
Experiment [5] has as its target T2, Metabotropic glutamate receptor 3. The experiment in a line: Ability to block 1S,3R-ACPD-induced inhibition of forskolin stimulated cyclic-AMP in non-neuronal cell line expressing human Metabotropic glutamate receptor 3. The experiment is classed as functional.

T1 sequence (Q14416 whole entry): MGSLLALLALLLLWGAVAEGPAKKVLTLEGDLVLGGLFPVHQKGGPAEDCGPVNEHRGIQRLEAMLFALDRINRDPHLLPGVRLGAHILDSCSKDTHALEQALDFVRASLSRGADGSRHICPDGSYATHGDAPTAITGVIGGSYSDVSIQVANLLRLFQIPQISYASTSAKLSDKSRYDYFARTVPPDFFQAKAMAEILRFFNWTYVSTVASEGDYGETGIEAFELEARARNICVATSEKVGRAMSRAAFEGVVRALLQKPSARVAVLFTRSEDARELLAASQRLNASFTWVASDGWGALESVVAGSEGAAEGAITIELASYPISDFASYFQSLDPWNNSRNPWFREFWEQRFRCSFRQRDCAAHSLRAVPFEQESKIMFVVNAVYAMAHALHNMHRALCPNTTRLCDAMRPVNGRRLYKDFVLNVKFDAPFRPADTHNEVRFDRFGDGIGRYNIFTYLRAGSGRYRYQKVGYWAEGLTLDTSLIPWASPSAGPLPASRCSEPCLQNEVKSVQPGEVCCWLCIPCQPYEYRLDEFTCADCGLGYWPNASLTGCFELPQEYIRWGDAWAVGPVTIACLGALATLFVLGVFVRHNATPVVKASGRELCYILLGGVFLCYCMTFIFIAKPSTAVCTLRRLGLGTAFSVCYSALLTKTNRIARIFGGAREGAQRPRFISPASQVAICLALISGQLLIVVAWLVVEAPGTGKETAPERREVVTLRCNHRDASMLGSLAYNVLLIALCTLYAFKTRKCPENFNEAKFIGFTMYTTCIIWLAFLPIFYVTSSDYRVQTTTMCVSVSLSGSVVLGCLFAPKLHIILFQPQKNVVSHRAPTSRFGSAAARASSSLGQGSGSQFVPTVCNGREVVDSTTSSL
T2 sequence (Q14832 whole entry): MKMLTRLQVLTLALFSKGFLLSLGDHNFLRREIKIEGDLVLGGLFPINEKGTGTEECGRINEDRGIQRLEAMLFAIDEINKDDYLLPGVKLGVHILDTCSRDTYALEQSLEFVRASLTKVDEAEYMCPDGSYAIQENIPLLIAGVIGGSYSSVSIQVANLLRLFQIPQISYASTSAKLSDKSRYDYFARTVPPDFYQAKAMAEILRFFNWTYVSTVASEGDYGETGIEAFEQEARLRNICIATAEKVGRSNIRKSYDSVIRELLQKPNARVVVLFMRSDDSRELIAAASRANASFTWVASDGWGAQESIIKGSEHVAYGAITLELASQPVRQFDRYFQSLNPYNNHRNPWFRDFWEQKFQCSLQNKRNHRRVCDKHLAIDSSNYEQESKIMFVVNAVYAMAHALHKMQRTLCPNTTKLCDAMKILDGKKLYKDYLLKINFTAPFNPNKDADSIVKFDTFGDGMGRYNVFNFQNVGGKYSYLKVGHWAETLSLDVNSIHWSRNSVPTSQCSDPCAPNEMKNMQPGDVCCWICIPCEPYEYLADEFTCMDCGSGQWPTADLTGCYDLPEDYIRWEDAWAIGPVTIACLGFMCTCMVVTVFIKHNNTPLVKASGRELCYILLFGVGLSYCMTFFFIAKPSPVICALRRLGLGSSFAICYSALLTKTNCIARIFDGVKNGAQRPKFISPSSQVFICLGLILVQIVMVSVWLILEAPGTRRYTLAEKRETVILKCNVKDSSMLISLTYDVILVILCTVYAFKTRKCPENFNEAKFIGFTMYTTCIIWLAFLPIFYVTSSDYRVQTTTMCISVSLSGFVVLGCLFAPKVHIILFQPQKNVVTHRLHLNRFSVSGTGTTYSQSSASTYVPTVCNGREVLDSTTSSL

The IC50 is the point on the concentration scale where inhibition reaches its midpoint. Consider `CCC[C@](N)(C(=O)O)C1C[C@@H]1C(=O)O` (some centres not stated), for which the IC50 in experiment [1] was 2100 nM.

On to `N[C@@](CC1CCCc2ccccc21)(C(=O)O)C1C[C@@H]1C(=O)O` (some centres not stated), for which the IC50 in experiment [1] is 230 nM.

`N[C@@](CC1CCCC1)(C(=O)O)C1C[C@@H]1C(=O)O` (some centres not stated) showed an IC50 in experiment [1] of 1400 nM.

`CCCCCCCC[C@](N)(C(=O)O)C1C[C@@H]1C(=O)O` (some centres not stated) displayed an IC50 in experiment [1] of 1700 nM.

For the compound `CCCC[C@](N)(C(=O)O)C1C[C@@H]1C(=O)O` (some centres not stated), in experiment [1], the IC50 was 1400 nM.

In the case of `CCCCC[C@](N)(C(=O)O)C1C[C@@H]1C(=O)O` (some centres not stated), the IC50 in experiment [1] is 1800 nM.

Compound `CC(C)[C@](N)(C(=O)O)C1C[C@@H]1C(=O)O` (some centres not stated) registered an IC50 in experiment [1] of more than 10000 nM.

In experiment [1], `N[C@@](CCC1CCCCC1)(C(=O)O)C1C[C@@H]1C(=O)O` (some centres not stated) had a half-inhibitory concentration (IC50) of 380 nM.

In experiment [1], `CC(C)CC[C@](N)(C(=O)O)C1C[C@@H]1C(=O)O` (some centres not stated) had an IC50 of 1100 nM.

Regarding `CC(C)CCC[C@](N)(C(=O)O)C1C[C@@H]1C(=O)O` (some centres not stated), the 50% inhibitory concentration (IC50) in experiment [1] came to 850 nM.

Consider `N[C@@H](C(=O)O)C1C[C@@H]1C(=O)O` (some centres not stated), for which the figures for the IC50 result in experiment [2], in experiment [1] and in experiment [3] were “Agonist”, 470 nM and “Agonist”, respectively.

On to `N[C@@](CCc1ccc2ccccc2c1)(C(=O)O)C1C[C@@H]1C(=O)O` (some centres not stated), for which, in experiment [1], the IC50 was found to be 2800 nM.

`N[C@@](CC1CCOc2ccccc21)(C(=O)O)C1C[C@@H]1C(=O)O` (some centres not stated): the half-inhibitory concentration (IC50) in experiment [1] was 630 nM.

`N[C@@](CC1c2ccccc2Oc2ccccc21)(C(=O)O)[C@H]1C[C@@H]1C(=O)O`: in experiment [1], the IC50 turned out to be 10 nM.

Turning to `NC(CC1CCCCC1)(C(=O)O)[C@H]1C[C@@H]1C(=O)O` (some centres not stated), the figures for the IC50 in experiment [4], in experiment [1] and in experiment [5] were 1100 nM, 230 nM and 1400 nM, respectively.

`CCC(N)(C(=O)O)[C@H]1C[C@@H]1C(=O)O` (some centres not stated): the 50% inhibitory concentration (IC50) in experiment [4] is 6500 nM; in experiment [1] it was 2200 nM; in experiment [5] it was 2500 nM.

Consider `Cn1cc(CCC(N)(C(=O)O)[C@H]2C[C@@H]2C(=O)O)c2ccccc21` (some centres not stated), for which the figures for the half-maximal inhibitory concentration (IC50) in experiment [4], in experiment [1] and in experiment [5] were 1400 nM, 280 nM and 1200 nM, respectively.

For `NC(CCc1ccsc1)(C(=O)O)[C@H]1C[C@@H]1C(=O)O` (some centres not stated), the results for the IC50 in experiment [4], in experiment [1] and in experiment [5] were 1000 nM, 210 nM and 570 nM, respectively.

For `NC(CCc1ccccc1)(C(=O)O)[C@H]1C[C@@H]1C(=O)O` (some centres not stated), the IC50 was determined as 850 nM in experiment [4], 320 nM in experiment [1] and 650 nM in experiment [5].

As for `NC(CCc1cccc2ccccc12)(C(=O)O)[C@H]1C[C@@H]1C(=O)O` (some centres not stated), the figures for the IC50 in experiment [4] and in experiment [5] were 240 nM and 470 nM, respectively.

Regarding `NC(CCCc1ccccc1)(C(=O)O)[C@H]1C[C@@H]1C(=O)O` (some centres not stated), the IC50 in experiment [4] was 1000 nM; in experiment [1], 630 nM; in experiment [5], 550 nM.

In the case of `NC(CCCCc1ccccc1)(C(=O)O)[C@H]1C[C@@H]1C(=O)O` (some centres not stated), the 50% inhibitory concentration (IC50) is 450 nM in experiment [4], 2300 nM in experiment [1] and 2800 nM in experiment [5].

On to `NC(CCC12CC3CC(CC(C3)C1)C2)(C(=O)O)[C@H]1C[C@@H]1C(=O)O` (some centres not stated), for which the half-maximal inhibitory concentration (IC50) in experiment [4] was found to be 240 nM; in experiment [1] it was 200 nM; in experiment [5], 760 nM.

Turning to `N[C@@](CC(c1ccccc1)c1ccccc1)(C(=O)O)[C@H]1C[C@@H]1C(=O)O`, the IC50 in experiment [4] stood at 4360 nM; in experiment [1] it was 240 nM; in experiment [5], 280 nM.

`N[C@@](CC(Cc1ccccc1)Cc1ccccc1)(C(=O)O)C1C[C@@H]1C(=O)O` (some centres not stated): in experiment [1], the IC50 was more than 10000 nM.

`C[C@](N)(C(=O)O)C1C[C@@H]1C(=O)O` (some centres not stated) had a 50% inhibitory concentration (IC50) in experiment [1] of 6200 nM.

`N[C@@](CCC1CCNCC1)(C(=O)O)C1C[C@@H]1C(=O)O` (some centres not stated): the half-inhibitory concentration (IC50) in experiment [1] is more than 10000 nM.

Regarding `N[C@@](COc1ccccc1)(C(=O)O)C1C[C@@H]1C(=O)O` (some centres not stated), the IC50 in experiment [1] was 11200 nM.

On to `N[C@@](Cc1ccccc1)(C(=O)O)C1C[C@@H]1C(=O)O` (some centres not stated), for which the IC50 in experiment [4], in experiment [1] and in experiment [5] was more than 10000 nM in each case.

`CC(C[C@](N)(C(=O)O)C1C[C@@H]1C(=O)O)c1ccccc1` (some centres not stated) showed an IC50 in experiment [1] of 200 nM.

Take `CC(C)C[C@](N)(C(=O)O)C1C[C@@H]1C(=O)O` (some centres not stated): the half-maximal inhibitory concentration (IC50) in experiment [4] was 1600 nM; in experiment [1], 700 nM; in experiment [5], 1800 nM.

With `N[C@@](CC1CCC1)(C(=O)O)C1C[C@@H]1C(=O)O` (some centres not stated), the 50% inhibitory concentration (IC50) is more than 10000 nM in experiment [4], 29500 nM in experiment [1] and more than 10000 nM in experiment [5].

Take `N[C@@](CCC1C2CC3CC(C2)CC1C3)(C(=O)O)C1C[C@@H]1C(=O)O` (some centres not stated): the IC50 in experiment [1] amounted to 550 nM.

In turn, `N[C@@](CCCC(c1ccccc1)c1ccccc1)(C(=O)O)C1C[C@@H]1C(=O)O` (some centres not stated) had an IC50 in experiment [1] of 7000 nM.

As to `N[C@@](CC1c2ccccc2Sc2ccccc21)(C(=O)O)C1C[C@@H]1C(=O)O` (some centres not stated), in experiment [1], the IC50 amounted to 19 nM.

For `N[C@@](CCC(c1ccccc1)c1ccccc1)(C(=O)O)C1C[C@@H]1C(=O)O` (some centres not stated), the IC50 in experiment [4] was more than 10000 nM; in experiment [1], 7100 nM; in experiment [5] it was more than 10000 nM.

As to `N[C@@](CCc1cccs1)(C(=O)O)C1C[C@@H]1C(=O)O` (some centres not stated), the IC50 in experiment [1] amounted to 580 nM.

Compound `N[C@](C(=O)O)(C1Cc2ccccc2C1)C1C[C@@H]1C(=O)O` (some centres not stated) displayed an IC50 in experiment [1] of more than 10000 nM.
